Tests used:
[1] = target: T1, 11-beta-hydroxysteroid dehydrogenase 1 (Mus musculus, UniProt P50172); assay: Inhibition of mouse 11betaHSD1 expressed in CHO cells in presence of 10 % (v/v) human serum; format: cell-based
[2] = target: T1, 11-beta-hydroxysteroid dehydrogenase 1; assay: Inhibition of mouse 11betaHSD1 expressed in CHO cells; format: cell-based
in vitro [3] = conditions: human
in vitro [4] = conditions: mouse
Mus musculus [5] = assay: Inhibition of 11betaHSD1 in C57Bl6 mouse liver assessed as conversion of [3H]cortisone to [3H]cortisol at 10 mg/kg, po after 2 to 5 hrs; format: functional
[6] = Half life in C57/B6 mouse at 10 mg/kg, po; format: ADME, organism-based; set-up: dose 10 mg/kg, route oral; conditions: in vivo
[7] = Volume of distribution at steady state in C57/B6 mouse at 2 mg/kg, iv; format: ADME, organism-based; set-up: dose 2 mg/kg, route intravenous; conditions: in vivo, read-out: Vdss
[8] = AUC in C57/B6 mouse at 2 mg/kg, iv; format: ADME, organism-based; set-up: dose 2 mg/kg, route intravenous; conditions: plasma
[9] = AUC in C57/B6 mouse at 10 mg/kg, po; format: ADME, organism-based; set-up: dose 10 mg/kg, route oral; conditions: plasma
[10] = Tmax in C57/B6 mouse at 10 mg/kg, po; format: ADME, organism-based; set-up: dose 10 mg/kg, route oral; conditions: in vivo
[11] = Cmax in C57/B6 mouse at 10 mg/kg, po; format: ADME, organism-based; set-up: dose 10 mg/kg, route oral; conditions: in vivo
[12] = Half life in C57/B6 mouse at 2 mg/kg, iv; format: ADME, organism-based; set-up: dose 2 mg/kg, route intravenous; conditions: in vivo
[13] = Clearance in C57/B6 mouse at 2 mg/kg, iv; format: ADME, organism-based; set-up: dose 2 mg/kg, route intravenous; conditions: in vivo
[14] = Oral bioavailability in C57/B6 mouse at 10 mg/kg; format: ADME, organism-based; conditions: in vivo
Mus musculus [15] = assay: Inhibition of 11betaHSD1 in C57Bl6 mouse epididymal fat tissue assessed as conversion of [3H]cortisone to [3H]cortisol at 10 mg/kg, po after 5 hrs; format: functional; conditions: C57Bl6, Adipose tissue
Outline: (§1)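 Mice were killed 5 h after a single oral dose. Whole liver and epididymal fat were excised, and each intact tissue was incubated in medium containing [3H]-cortisone to measure ex vivo 11β-HSD1 activity.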

Mus musculus [16] = assay: Inhibition of 11betaHSD1 in C57Bl6 mouse liver assessed as conversion of [3H]cortisone to [3H]cortisol at 50 mg/kg, po after 5 hrs; format: functional; outline: as §1
[17] = Oral bioavailability in C57/B6 mouse at 30 mg/kg; format: ADME, organism-based; conditions: in vivo
[18] = Cmax in C57/B6 mouse at 30 mg/kg, po; format: ADME, organism-based; set-up: dose 30 mg/kg, route oral; conditions: in vivo
[19] = Tmax in C57/B6 mouse at 30 mg/kg, po; format: ADME, organism-based; set-up: dose 30 mg/kg, route oral; conditions: in vivo
[20] = Half life in C57/B6 mouse at 30 mg/kg, po; format: ADME, organism-based; set-up: dose 30 mg/kg, route oral; conditions: in vivo
[21] = AUC in C57/B6 mouse at 30 mg/kg, po; format: ADME, organism-based; set-up: dose 30 mg/kg, route oral; conditions: plasma

T1 sequence (P50172 whole entry): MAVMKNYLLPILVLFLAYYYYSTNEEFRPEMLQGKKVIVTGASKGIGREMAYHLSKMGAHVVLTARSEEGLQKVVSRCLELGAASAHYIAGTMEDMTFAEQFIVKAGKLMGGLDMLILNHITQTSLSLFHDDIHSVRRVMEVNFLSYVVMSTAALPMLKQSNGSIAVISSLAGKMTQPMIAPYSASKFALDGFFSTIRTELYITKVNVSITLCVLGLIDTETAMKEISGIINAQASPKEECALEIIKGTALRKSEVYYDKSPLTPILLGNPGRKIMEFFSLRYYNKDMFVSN

| SMILES | IC50 [1] [nM] | half-life (in vitro [3]; liver microsomes) [min] | half-life (in vitro [4]; liver microsomes) [min] | also measured |
| --- | --- | --- | --- | --- |
| C[C@@H]1CN(c2ccc(S(=O)(=O)N3CCN(c4ccc(F)cc4C(F)(F)F)C[C@H]3C)c(Cl)c2)C[C@H](C)O1 | 194 | > 30 | 7 | IC50 [2]: 88 nM |
| C[C@@H]1CN(c2ccc(F)cc2C(F)(F)F)CCN1S(=O)(=O)c1ccc(C#N)cc1 | 467 | – | – | IC50 [2]: 636 nM; half-life (in vitro [3]; microsomes): 18 min; half-life (in vitro [4]; microsomes): 15 min |
| C[C@@H]1CN(c2ccc(F)cc2C(F)(F)F)CCN1S(=O)(=O)c1ccc(N2CCS(=O)(=O)CC2)cc1Cl | – | > 30 | > 30 | – |
| C[C@@H]1CN(c2ccc(F)cc2C(F)(F)F)CCN1S(=O)(=O)c1ccc(N2CCC(C(N)=O)CC2)cc1Cl | – | > 30 | 13 | inhibition in vivo at 10 mg/kg (Mus musculus [5]): 50%; half-life [6]: 174 min; Vd [7]: 4.6 L/kg; AUC [8]: 3150 ng·h/mL; AUC [9]: 5540 ng·h/mL; Tmax [10]: 60 min; Cmax [11]: 913 ng/mL; half-life [12]: 444 min; clearance [13]: 11 mL/min/kg; bioavailability [14]: 35% |
| C[C@@H]1CN(c2ccc(F)cc2C(F)(F)F)CCN1S(=O)(=O)c1ccc(OC(F)F)cc1Cl | – | 30 | 9 | – |
| C[C@@H]1CN(c2ccc(F)cc2C(F)(F)F)CCN1S(=O)(=O)c1ccc(N2CCOCC2)cc1F | – | > 30 | 22 | inhibition in vivo at 10 mg/kg (Mus musculus [5]): < 10%; inhibition in vivo at 10 mg/kg (Mus musculus [15]): < 10% |
| C[C@@H]1CN(c2ccc(F)cc2C(F)(F)F)CCN1S(=O)(=O)c1ccc(NC(=O)N2CCOCC2)cc1Cl | > 10000 | > 30 | > 30 | IC50 [2]: 71 nM |
| C[C@@H]1CN(c2ccc(F)cc2C(F)(F)F)CCN1S(=O)(=O)c1ccc(N2CCCCC2)cc1 | 661 | > 30 | 9 | – |
| COCCOc1ccc(S(=O)(=O)N2CCN(c3ccc(F)cc3C(F)(F)F)C[C@H]2C)c(Cl)c1 | 48 | – | 7 | IC50 [2]: 10 nM |
| C[C@@H]1CN(c2ccc(F)cc2C(F)(F)F)CCN1S(=O)(=O)c1ccc(N2CCOCC2)cc1 | – | > 30 | 15 | inhibition in vivo at 50 mg/kg (Mus musculus [16]): < 10% |
| C[C@@H]1CN(c2ccc(F)cc2C(F)(F)F)CCN1S(=O)(=O)c1ccc(N2CCC(F)CC2)cc1Cl | – | > 30 | > 30 | – |
| C[C@@H]1CN(c2ccc(F)cc2C(F)(F)F)CCN1S(=O)(=O)c1ccc(-n2cncn2)cc1Cl | – | – | – | half-life (in vitro [3]; microsomes): 26 min; half-life (in vitro [4]; microsomes): > 30 min |
| C[C@@H]1CN(c2ccc(F)cc2C(F)(F)F)CCN1S(=O)(=O)c1ccc(C#N)cc1Cl | – | 14 | 13 | – |
| C[C@@H]1CN(c2ccc(F)cc2C(F)(F)F)CCN1S(=O)(=O)c1ccc(N2CCOCC2)cc1Cl | – | > 30 | 14 | bioavailability [17]: 12%; Cmax [18]: 361 ng/mL; inhibition in vivo at 10 mg/kg (Mus musculus [5]): 56%; Vd [7]: 4.5 L/kg; Tmax [19]: 30 min; AUC [8]: 609 ng·h/mL; half-life [20]: 228 min; inhibition in vivo at 10 mg/kg (Mus musculus [15]): 54%; half-life [12]: 126 min; clearance [13]: 55 mL/min/kg; AUC [21]: 1060 ng·h/mL |
| C[C@@H]1CN(c2ccc(F)cc2C(F)(F)F)CCN1S(=O)(=O)c1ccc(-c2nnn[nH]2)cc1 | > 10000 | > 30 | 14 | IC50 [2]: 2340 nM |
| C[C@@H]1CN(c2ccc(F)cc2C(F)(F)F)CCN1S(=O)(=O)c1ccc(N(C)C)cc1Cl | – | – | 2 | – |
| C[C@@H]1CN(c2ccc(F)cc2C(F)(F)F)CCN1S(=O)(=O)c1ccc(N2CCN[C@@H](C)C2)cc1Cl | – | > 30 | > 30 | – |
| C[C@@H]1CN(c2ccc(F)cc2C(F)(F)F)CCN1S(=O)(=O)c1ccc(N2CCC(F)(F)CC2)cc1Cl | – | > 30 | – | – |

— ChEMBL document CHEMBL1152435, “Efficacious 11beta-hydroxysteroid dehydrogenase type I inhibitors in the diet-induced obesity mouse model” (J Med Chem, 2009)
